Results reported in ChEMBL document CHEMBL1151470, “Pharmacokinetic interaction between fosamprenavir-ritonavir and rifabutin in healthy subjects” (Antimicrob Agents Chemother, 2008).

Key:
[1] = tested on: Homo sapiens; test: AUC (0 to 48 hrs) in human assessed as dAc-RFB level at 150 mg, […] coadministered with 700 mg fosamprenavir and 100 mg ritonavir po BID; assay type: ADME, organism-based, Plasma; set-up: dose 150 mg, time < 48 hr, route oral; conditions: in vivo
Procedure, shortened: (§1)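 Healthy volunteers received RFB 150 mg every other day with FPV-RTV 700/100 mg BID to steady state. Serial EDTA plasma was sampled on the last treatment day at predose and 0.5–24, 36 and 48 h, then stored at –20°C. AUC0-48 came from noncompartmental analysis (linear up/log-linear down trapezoidal) using actual elapsed sampling times.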

[2] = Cmax in human at 300 mg, po QD; conditions: in vivo
[3] = tested on: Homo sapiens; test: Toxicity in human assessed as chills at 300 mg, po QD; assay type: organism-based; conditions: in vivo
[4] = tested on: Homo sapiens; test: Toxicity in human assessed as psychiatric disorder at 150 mg, […] with 700 mg fosamprenavir and 100 mg ritonavir po BID; assay type: organism-based; conditions: in vivo
[5] = tested on: Homo sapiens; test: Toxicity in human assessed as blood and lymphatic system disorder at 150 mg, […] with 700 mg fosamprenavir and 100 mg ritonavir po BID; assay type: organism-based; conditions: in vivo
[6] = tested on: Homo sapiens; test: Toxicity in human assessed as rash generalized at 300 mg, po QD; assay type: organism-based; conditions: in vivo
[7] = tested on: Homo sapiens; test: Toxicity in human assessed as decrease in neutrophile count at 300 mg, po QD; assay type: organism-based; set-up: scale not given: the % may be the effect or the level left; conditions: in vivo
[8] = tested on: Homo sapiens; test: Toxicity in human assessed as blood and lymphatic system disorder at 300 mg, po QD; assay type: organism-based; conditions: in vivo
[9] = tested on: Homo sapiens; test: Toxicity in human assessed as insomnia at 300 mg, po QD; assay type: organism-based; conditions: in vivo
[10] = tested on: Homo sapiens; test: Toxicity in human assessed as skin and subcutaneous tissue disorder at 150 mg, […] with 700 mg fosamprenavir and 100 mg ritonavir po BID; assay type: organism-based; conditions: in vivo
[11] = AUC (0 to 48 hrs) in human at 150 mg, […] coadministered with 700 mg fosamprenavir and 100 mg ritonavir po BID; assay type: ADME, organism-based; set-up: time < 48 hr, dose 150 mg, route oral; conditions: plasma; procedure, shortened: as §1
[12] = tested on: Homo sapiens; test: AUC (0 to 48 hrs) in human assessed as dAc-RFB level at 300 mg, po QD; assay type: ADME, organism-based, Plasma; set-up: dose 300 mg, time < 48 hr, route oral; conditions: in vivo
Procedure, shortened: (§2)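 Volunteers took RFB 300 mg QD alone to steady state. Serial EDTA plasma was sampled on the last treatment day at predose and 0.5–24 h, then stored at –20°C. AUC0-24 came from noncompartmental analysis (linear up/log-linear down trapezoidal) using actual times, and was doubled to estimate AUC0-48.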

[13] = tested on: Homo sapiens; test: Toxicity in human assessed as general disorder at 150 mg, […] with 700 mg fosamprenavir and 100 mg ritonavir po BID; assay type: organism-based; conditions: in vivo
[14] = tested on: Homo sapiens; test: Toxicity in human assessed as insomnia at 150 mg, […] with 700 mg fosamprenavir and 100 mg ritonavir po BID; assay type: organism-based; conditions: in vivo
[15] = tested on: Homo sapiens; test: Toxicity in human assessed as diarrhea disorder at 150 mg, po QOD coadministered with 700 mg fosamprenavir and 100 mg ritonavir po BID; conditions: in vivo
[16] = tested on: Homo sapiens; test: Toxicity in human assessed as renal and urinary disorder at 150 mg, […] with 700 mg fosamprenavir and 100 mg ritonavir po BID; assay type: organism-based, Urine; conditions: in vivo
[17] = tested on: Homo sapiens; test: Toxicity in human assessed as skin and subcutaneous tissue disorder at 300 mg, po QD; assay type: organism-based; conditions: in vivo
[18] = tested on: Homo sapiens; test: Toxicity in human assessed as fatigue at 150 mg, […] with 700 mg fosamprenavir and 100 mg ritonavir po BID; assay type: organism-based; conditions: in vivo
[19] = tested on: Homo sapiens; test: Toxicity in human assessed as neutropenia at 150 mg, […] with 700 mg fosamprenavir and 100 mg ritonavir po BID; assay type: organism-based; conditions: in vivo
[20] = tested on: Homo sapiens; test: Toxicity in human assessed as pollakiurea at 150 mg, po QOD coadministered with 700 mg fosamprenavir and 100 mg ritonavir po BID; conditions: in vivo
[21] = tested on: Homo sapiens; test: Toxicity in human assessed as myalgia at 150 mg, po QOD coadministered with 700 mg fosamprenavir and 100 mg ritonavir po BID; conditions: in vivo
[22] = tested on: Homo sapiens; test: Toxicity in human assessed as nausea at 300 mg, po QD; assay type: organism-based; conditions: in vivo
[23] = tested on: Homo sapiens; test: Toxicity in human assessed as increase in ALT level at 150 mg, […] with 700 mg fosamprenavir and 100 mg ritonavir po BID; assay type: organism-based; conditions: in vivo
[24] = tested on: Homo sapiens; test: Toxicity in human assessed as myalgia at 300 mg, po QD; assay type: organism-based; conditions: in vivo
[25] = tested on: Homo sapiens; test: Toxicity in human assessed as musculoskeletal and connective tissue disorder at 150 mg, […] with 700 mg fosamprenavir and 100 mg ritonavir po BID; assay type: organism-based; conditions: in vivo
[26] = tested on: Homo sapiens; test: Toxicity in human assessed as increase in ALT level at 300 mg, po QD; assay type: organism-based; conditions: in vivo
[27] = tested on: Homo sapiens; test: Toxicity in human assessed as nervous system disorder at 300 mg, po QD; assay type: organism-based; conditions: in vivo
[28] = tested on: Homo sapiens; test: Toxicity in human assessed as headache at 150 mg, […] with 700 mg fosamprenavir and 100 mg ritonavir po BID; assay type: organism-based; conditions: in vivo
[29] = tested on: Homo sapiens; test: Toxicity in human assessed as neutropenia at 300 mg, po QD; assay type: organism-based; conditions: in vivo
[30] = tested on: Homo sapiens; test: Toxicity in human assessed as chromaturia at 150 mg, po QOD coadministered with 700 mg fosamprenavir and 100 mg ritonavir po BID; conditions: in vivo
[31] = tested on: Homo sapiens; test: Toxicity in human assessed as pollakiurea at 300 mg, po QD; assay type: organism-based; conditions: in vivo
[32] = tested on: Homo sapiens; test: Toxicity in human assessed as nervous system disorder at 150 mg, […] with 700 mg fosamprenavir and 100 mg ritonavir po BID; assay type: organism-based; conditions: in vivo
[33] = tested on: Homo sapiens; test: Toxicity in human assessed as pain at 150 mg, […] with 700 mg fosamprenavir and 100 mg ritonavir po BID; assay type: organism-based; conditions: in vivo
[34] = tested on: Homo sapiens; test: Toxicity in human assessed as increase in neutrophile count at 150 mg, […] with 700 mg fosamprenavir and 100 mg ritonavir po BID; assay type: organism-based; conditions: in vivo
[35] = tested on: Homo sapiens; test: Toxicity in human assessed as psychiatric disorder at 300 mg, po QD; assay type: organism-based; conditions: in vivo
[36] = tested on: Homo sapiens; test: Toxicity in human assessed as nausea at 150 mg, po QOD coadministered with 700 mg fosamprenavir and 100 mg ritonavir po BID; conditions: in vivo
[37] = tested on: Homo sapiens; test: Toxicity in human assessed as gastrointestinal disorder at 300 mg, po QD; assay type: organism-based; conditions: in vivo
[38] = tested on: Homo sapiens; test: Toxicity in human assessed as pain at 300 mg, po QD; assay type: organism-based; conditions: in vivo
[39] = tested on: Homo sapiens; test: Toxicity in human assessed as musculoskeletal and connective tissue disorder at 300 mg, po QD; assay type: organism-based; conditions: in vivo
[40] = tested on: Homo sapiens; test: Toxicity in human assessed as fatigue at 300 mg, po QD; assay type: organism-based; conditions: in vivo
[41] = tested on: Homo sapiens; test: Toxicity in human assessed as rash generalized at 150 mg, […] with 700 mg fosamprenavir and 100 mg ritonavir po BID; assay type: organism-based; conditions: in vivo
[42] = tested on: Homo sapiens; test: Toxicity in human assessed as general disorder at 300 mg, po QD; assay type: organism-based; conditions: in vivo
[43] = tested on: Homo sapiens; test: Toxicity in human assessed as increase in neutrophile count at 300 mg, po QD; assay type: organism-based; conditions: in vivo
[44] = tested on: Homo sapiens; test: Toxicity in human assessed as thrombocytopenia at 150 mg, […] with 700 mg fosamprenavir and 100 mg ritonavir po BID; assay type: organism-based; conditions: in vivo
[45] = tested on: Homo sapiens; test: Toxicity in human assessed as thrombocytopenia at 300 mg, po QD; assay type: organism-based; conditions: in vivo
[46] = tested on: Homo sapiens; test: Toxicity in human assessed as decrease in neutrophile count at 150 mg, […] with 700 mg fosamprenavir and 100 mg ritonavir po BID; assay type: organism-based; set-up: scale not given: the % may be the effect or the level left; conditions: in vivo
[47] = tested on: Homo sapiens; test: Toxicity in human assessed as headache at 300 mg, po QD; assay type: organism-based; conditions: in vivo
[48] = tested on: Homo sapiens; test: Toxicity in human assessed as chromaturia at 300 mg, po QD; assay type: organism-based; conditions: in vivo
[49] = tested on: Homo sapiens; test: Toxicity in human assessed as renal and urinary disorder at 300 mg, po QD; assay type: organism-based, Urine; conditions: in vivo
[50] = tested on: Homo sapiens; test: Toxicity in human assessed as diarrhea at 300 mg, po QD; assay type: organism-based; conditions: in vivo
[51] = AUC (0 to 48 hrs) in human at 300 mg, po QD; assay type: ADME, organism-based; set-up: time < 48 hr, dose 300 mg, route oral; conditions: plasma; procedure, shortened: as §2
[52] = tested on: Homo sapiens; test: Toxicity in human assessed as chills at 150 mg, […] with 700 mg fosamprenavir and 100 mg ritonavir po BID; assay type: organism-based; conditions: in vivo
[53] = clinical; conditions: human, in vivo, po
[54] = tested on: Homo sapiens; test: Toxicity in human assessed as gastrointestinal disorder at 150 mg, po QOD coadministered with 700 mg fosamprenavir and 100 mg ritonavir po BID; conditions: in vivo

## CO[C@H]1/C=C/O[C@@]2(C)Oc3c(C)c(O)c4c(c3C2=O)C2=NC3(CCN(CC(C)C)CC3)NC2=C(NC(=O)/C(C)=C\C=C\[C@H](C)[C@H](O)[C@@H](C)[C@@H](O)[C@@H](C)[C@H](OC(C)=O)[C@@H]1C)C4=O [RIFABUTIN]
[1]
  AUC: 4600 ng·h/mL
[2]
  Cmax: 313 ng/mL
[3]
  Activity: 0%
[4]
  Activity: 2%
[5]
  Activity: 3%
[6]
  Activity: 0%
[7]
  Activity: 3%
[8]
  Activity: 3%
[9]
  Activity: 4%
[10]
  Activity: 6%
[11]
  AUC at 48 h: 5810 ng·h/mL
[12]
  AUC: 411 ng·h/mL
[13]
  Activity: 7%
[14]
  Activity: 1%
[15]
  Activity: 4%
[16]
  Activity: 50%
[17]
  Activity: 0%
[18]
  Activity: 4%
[19]
  Activity: 1%
[20]
  Activity: 12%
[21]
  Activity: 4%
[22]
  Activity: 6%
[23]
  Activity: 5%
[24]
  Activity: 0%
[25]
  Activity: 5%
[26]
  Activity: 0%
[27]
  Activity: 35%
[28]
  Activity: 45%
[29]
  Activity: 2%
[30]
  Activity: 4%
[31]
  Activity: 6%
[32]
  Activity: 55%
[33]
  Activity: 1%
[34]
  Activity: 3%
[35]
  Activity: 5%
[36]
  Activity: 9%
[37]
  Activity: 2%
[38]
  Activity: 2%
[39]
  Activity: 2%
[40]
  Activity: 0%
[41]
  Activity: 2%
[42]
  Activity: 3%
[43]
  Activity: 0%
[44]
  Activity: 3%
[45]
  Activity: 0%
[46]
  Activity: 3%
[47]
  Activity: 35%
[48]
  Activity: 0%
[49]
  Activity: 59%
[50]
  Activity: 0%
[51]
  AUC at 48 h: 6110 ng·h/mL
[52]
  Activity: 3%
[53]
  Cmax: 268 ng/mL
[54]
  Activity: 7%
